How the values were obtained:
Rattus norvegicus [1] = test: The compound was tested for anticonvulsant activity against Maximal Electroshock-Induced Seizures(MES) in intraperitoneal administration.; type: functional; conditions: ip
How it was run: (§1)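 Male Wistar rats (Charles River), maximal electroshock seizure test. Compounds given as solutions or fine dispersions in water or 0.5% methylcellulose; poorly soluble samples micronized. Initial screen at 25 mg/kg ip. ED50 is the dose protecting 50% against hind-limb extensor component, calculated by Miller–Tainter method. Either four doses with at least 12 animals each (with standard error), or three doses with six animals each.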

Rattus norvegicus [2] = test: The compound was tested for anticonvulsant activity against Maximal Electroshock-Induced Seizures(MES) in Wistar male rat, after peroral administration.; type: functional; conditions: po; how it was run: as §1
[3] = Dissociation constant was measured; type: physicochemical
[4] = Lipophilicity was measured; type: physicochemical; conditions: octanol/water

Row | Structure (SMILES) | ED50 (Rattus norvegicus [1]) | ED50 (Rattus norvegicus [2]) | pKa [3] | logP [4]
1 | CNc1nccn2c(Cc3cc(F)ccc3F)nnc12 | 4 mg/kg | 10 mg/kg |  | 
2 | CNc1nccn2c(Cc3ccc(F)cc3)nnc12 | 25 mg/kg |  |  | 
3 | Nc1ncnc2c1ncn2Cc1ccccc1F | 4.5 mg/kg | 12 mg/kg |  | 
4 | CNc1ncnc2c1ncn2Cc1ccccc1F [BW-A78U] | 1.7 mg/kg | 2.5 mg/kg | 3.88 | 1.86
5 | Nc1nccn2c(Cc3c(F)cccc3F)nnc12 | 4 mg/kg | 7 mg/kg |  | 
6 | CNc1nccn2c(Cc3c(F)cccc3F)nnc12 | 2 mg/kg | 3 mg/kg |  | 
7 | CNc1nccn2c(Cc3cccc(F)c3)nnc12 | 4 mg/kg | 20 mg/kg |  | 
8 | Nc1nccn2c(Cc3ccccc3F)nnc12 | 9 mg/kg | 8 mg/kg |  | 
9 | CNc1nccn2c(Cc3ccccc3)nnc12 | 6 mg/kg | 16 mg/kg |  | 
10 | O=C1NC(=O)C(c2ccccc2)(c2ccccc2)N1 [PHENYTOIN] | 10 mg/kg | 20 mg/kg |  | 
11 | Nc1nccn2c(Cc3ccc(F)cc3)nnc12 | > 25 mg/kg |  |  | 
12 | Nc1nccn2c(Cc3cccc(F)c3)nnc12 | > 25 mg/kg |  |  | 
13 | Nc1nccn2c(Cc3cc(F)ccc3F)nnc12 | 7 mg/kg | 20 mg/kg |  | 
14 | CNc1nccn2c(Cc3ccccc3F)nnc12 | 5 mg/kg | 2.6 mg/kg | 4.02 | 1.56

From ChEMBL document CHEMBL1128552, “8-Amino-3-benzyl-1,2,4-triazolo[4,3-a]pyrazines. Synthesis and anticonvulsant activity” (J Med Chem, 1995)
